Rows were chosen to be rich in hits. Some 2.9% of all compounds tested hit in one or more screens of this group.
ABHD5-PLIN5 inh = blocks binding of human ABHD5 to perilipin-5; inhibition, % at 4 µM; actives 0.78% (n = 360,000); Q00G26+Q8WTS1; Split G. princeps luciferase complementation, luminescence, 4 h;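 active means inhibition above the mean inhibition across every tested compound plus 3 SD, cut at about 22% in these data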;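 further: 0% = DMSO only wells and the 100% control is not disclosed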
A3A deaminase = blocks human APOBEC3A ssDNA deamination | recombinant A3A, FAM/TAMRA ssDNA deamination fluorescence | inhibition, % at 20 µM | actives 0.41% (n = 330,000) | AID 493011;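 active means at least 40% inhibition at 20 µM here, with at most 30% in a related deaminase screen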;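 further: plate controls were A3A with DMSO for no effect and wells lacking A3A enzyme for full effect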
A3G deaminase = APOBEC3G (human) deaminase inhibition; Q9HC16; recombinant A3G, ssDNA deamination FAM/TAMRA fluorescence; inhibition, % at 20 µM; actives 0.28% (n = 330,000); AID 493012;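 active means inhibition of at least 40% at 20 µM, with no more than 30% in the related APOBEC3A deaminase screen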;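 further: plate controls were DMSO wells with A3G for no effect and wells lacking A3G enzyme for full effect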
Target sequence (Q9HC16 whole entry, looked up): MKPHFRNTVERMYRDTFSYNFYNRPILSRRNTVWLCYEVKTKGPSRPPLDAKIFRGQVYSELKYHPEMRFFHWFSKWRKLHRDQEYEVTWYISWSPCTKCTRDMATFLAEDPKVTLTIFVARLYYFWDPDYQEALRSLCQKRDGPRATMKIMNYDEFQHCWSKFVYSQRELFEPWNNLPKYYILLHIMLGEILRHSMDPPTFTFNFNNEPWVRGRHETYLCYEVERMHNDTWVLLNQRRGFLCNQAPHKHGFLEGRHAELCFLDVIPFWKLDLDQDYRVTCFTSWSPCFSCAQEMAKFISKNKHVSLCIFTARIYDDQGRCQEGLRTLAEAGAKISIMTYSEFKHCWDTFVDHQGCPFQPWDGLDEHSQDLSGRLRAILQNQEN
HCV NS3 hel inh = inhibitors of Hepatitis C virus NS3 helicase; NS3 helicase DNA unwinding, Cy5 molecular beacon fluorescence; inhibition, % at 10.9 µM; actives 0.56% (n = 290,000); AID 1800;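 active means inhibition above the mean of all tested compounds plus 3 SD, set per campaign, cut at about 35% in these data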;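 further: 0% = DMSO wells and 100% = thioflavine S control wells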
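Assay system – hepatitis C virus NS3 helicase domain fragment enzyme · Buffer or medium – MOPS pH 6.5, MgCl2, DTT, Tween20, BSA · Reagent – Cy5/quencher beacon DNA duplex and ATP to start · Compound – single 10.9 µM dose · Timing – 1 h at 25 °C · Technique – Cy5 beacon fluorescence read at start and 1 h · Measure – % inhibition of unwinding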
PRMT1 FP inh = PRMT1 (human) inhibition, primary screen; Q99873; actives 1.3% (n = 370,000); inhibition, % at 2.79 µM; recombinant PRMT1, activity-based probe fluorescence polarization;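 active means inhibition above about 21% made by adding two undisclosed values, limit read from the data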
Target sequence (Q99873 whole entry, looked up): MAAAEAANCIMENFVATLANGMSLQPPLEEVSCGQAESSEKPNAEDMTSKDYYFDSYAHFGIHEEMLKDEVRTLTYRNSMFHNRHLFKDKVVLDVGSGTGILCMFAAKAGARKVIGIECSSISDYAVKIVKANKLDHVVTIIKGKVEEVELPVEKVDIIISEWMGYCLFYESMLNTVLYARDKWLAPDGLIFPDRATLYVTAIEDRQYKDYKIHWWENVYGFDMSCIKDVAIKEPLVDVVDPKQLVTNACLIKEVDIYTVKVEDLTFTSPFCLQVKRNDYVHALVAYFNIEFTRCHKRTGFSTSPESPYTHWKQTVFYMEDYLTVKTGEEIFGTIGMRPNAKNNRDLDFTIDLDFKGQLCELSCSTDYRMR
HCV core dimer = blocks dimerization of HCV core protein. TR-FRET GST/Flag-core106 dimerization, 1536-well. inhibition, % at 5 µM. actives 0.33% (n = 300,000). AID 1899;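 active means inhibition above the mean of all tested compounds plus 3 SD, set per screening campaign, cut at about 45% in these data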
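test system = GST/Flag-tagged HCV core106 proteins | probe or stimulus = Eu donor and XL665 acceptor anti-tag antibodies | times = compound-protein-antibody incubation 4 h at 22.5 °C | signal = TR-FRET, excitation 340 nm, emission 617 and 671 nm | measure = percent inhibition of core106 dimerization signal | controls = wells lacking GST-core106 and wells with excess unlabelled core106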
NS3 hel confirm = confirmation of Hepatitis C virus NS3 helicase inhibitors. shares compounds with HCV NS3 hel inh. NS3 helicase DNA unwinding, Cy5 molecular beacon fluorescence. inhibition, % at 10.9 µM. actives 31% (n = 1,600);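 active means inhibition above the mean of all tested compounds plus 3 SD, cutoff set per campaign, cut at about 36% in these data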
FID counter trip = intercalator displacement, NS3 helicase counter-screen | shares compounds with HCV NS3 hel inh | DNA fluorescent intercalator displacement, fluorescence | actives 4% (n = 1,600) | inhibition, % at 7.9 µM; in the data active means inhibition above about 37%;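 further: 0% = vehicle and 100% = reference compound; higher means more displacement of ethidium bromide from the DNA hairpin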
DNA FID DR = displaces fluorescent intercalator from DNA, HCV helicase counter-screen | shares compounds with HCV NS3 hel inh | fluorescent intercalator displacement from DNA, fluorescence | IC50, µM | 120 tested, under 10 active | AID 2172; call rule not given here
Numbers without * were called inactive.

How did COc1cccc(-n2c(N)c(C(=O)Nc3c(C)n(C)n(-c4ccccc4)c3=O)c3nc4ccccc4nc32)c1 do in these assays?
ABHD5-PLIN5 inh: 2.5; A3A deaminase: 1.8; A3G deaminase: -3.8; HCV NS3 hel inh: 37.5*; PRMT1 FP inh: 6.0; HCV core dimer: 19.1; NS3 hel confirm: 6.7; FID counter trip: -55.5

How did COc1ccc(OC)c(CN2C(=O)CN(S(C)(=O)=O)CC2(C)C(=O)NC(C)C)c1 (stereo not drawn) do in these assays?
ABHD5-PLIN5 inh: -11.9; PRMT1 FP inh: 1.5

Results for Cc1cc(-c2csc(NC(=O)c3ccc(=O)[nH]c3)n2)c(C)n1Cc1ccccc1 ?
ABHD5-PLIN5 inh: 4.2; A3A deaminase: 0.8; A3G deaminase: 4.5; HCV NS3 hel inh: 73.9*; PRMT1 FP inh: 9.7; HCV core dimer: 55.0*; NS3 hel confirm: 21.4; FID counter trip: 3.8

How did O=C1NN(c2ccccc2)C(=O)/C1=C/c1ccc(Sc2cccc3ccccc23)o1 do in these assays?
ABHD5-PLIN5 inh: -4.7; A3A deaminase: 8.0; A3G deaminase: 5.0; HCV NS3 hel inh: 53.5*; PRMT1 FP inh: 6.0; HCV core dimer: 10.1; NS3 hel confirm: 75.1*; FID counter trip: 17.0; DNA FID DR: >79.4

Results for CCN(CC)S(=O)(=O)c1cccc(NC(=O)CCNC(=O)NC23CC4CC(CC(C4)C2)C3)c1 ?
ABHD5-PLIN5 inh: -9.4; A3A deaminase: 10.4; A3G deaminase: -10.0; HCV core dimer: 1.0

What do the screens show for `Cn1c(SCC(=O)Nc2ccc(NC(=O)c3ccccc3)cc2)nnc1-c1ccncc1`?
ABHD5-PLIN5 inh: 1.7; A3A deaminase: 0.0; A3G deaminase: -6.5; HCV NS3 hel inh: -12.5; PRMT1 FP inh: -0.2; HCV core dimer: 0.0

Results for C/C=C1\NC(=O)[C@H](C)NC(=O)[C@@H](NC(=O)[C@@H](Cc2ccc(O)cc2)NC(=O)[C@@H](NC(=O)/C(C)=C/C)C(C)C)[C@@H](C)OC(=O)[C@H](CCCCc2ccc(O)cc2)NC(=O)[C@@H](CCC(=O)O)NC1=O ?
ABHD5-PLIN5 inh: 0.9; A3A deaminase: -1.5; A3G deaminase: -5.3; PRMT1 FP inh: -6.2

Results for COc1ccc(OCCSc2nc3ccccc3n2CCC(=O)O)cc1 ?
ABHD5-PLIN5 inh: -0.9; A3A deaminase: -4.2; A3G deaminase: -7.0; HCV NS3 hel inh: 1.5; PRMT1 FP inh: -1.9; HCV core dimer: -1.7

What do the screens show for `CC(=O)Nc1ccc(CNc2nc3cc(-c4ccsc4)sc3c(=O)n2C)cc1`?
ABHD5-PLIN5 inh: -2.5; PRMT1 FP inh: -2.2

What do the screens show for `O=C(Nc1cccc(C(=O)O)c1)/C(=C\c1ccco1)NC(=O)c1ccccc1`?
ABHD5-PLIN5 inh: -1.1; A3A deaminase: -1.9; A3G deaminase: -5.0; HCV NS3 hel inh: 6.6; PRMT1 FP inh: 14.4; HCV core dimer: -1.5

What do the screens show for `Cc1ccc(C2=C(CC(=O)O)C(=O)CC2)cc1`?
ABHD5-PLIN5 inh: 2.9; A3A deaminase: 2.0; A3G deaminase: 3.2; HCV NS3 hel inh: 8.5; PRMT1 FP inh: 0.2; HCV core dimer: -9.3

Results for COc1ccccc1N1CCN(C(=O)CSc2nc(C)c(Cc3ccccc3)c(=O)[nH]2)CC1 ?
ABHD5-PLIN5 inh: -3.9; A3A deaminase: 3.1; A3G deaminase: -4.6; HCV NS3 hel inh: 41.4*; PRMT1 FP inh: 2.2; HCV core dimer: 6.5; NS3 hel confirm: -18.5; FID counter trip: -42.7

What do the screens show for `CCOC(=O)c1ccc2c(c1)nc(-c1ccccn1)n2CC`?
ABHD5-PLIN5 inh: -2.4; A3A deaminase: -1.9; A3G deaminase: 2.6; HCV NS3 hel inh: 36.5*; PRMT1 FP inh: -2.6; HCV core dimer: -6.3; NS3 hel confirm: 0.9; FID counter trip: -17.4

What do the screens show for `CSc1ccccc1NC(=O)CN(C)C(=O)Cn1c(=O)oc2ccccc21`?
ABHD5-PLIN5 inh: 0.2; A3A deaminase: 15.6; A3G deaminase: -7.6; PRMT1 FP inh: -1.4; HCV core dimer: -0.1

What do the screens show for `CCCOc1ccc2ccccc2c1/C=C1\SC(=O)NC1=O`?
ABHD5-PLIN5 inh: -4.5; A3A deaminase: -7.9; A3G deaminase: -2.5; HCV NS3 hel inh: 36.4*; PRMT1 FP inh: 0.5; HCV core dimer: 9.8; NS3 hel confirm: 30.3; FID counter trip: -21.0

Results for COc1cc(C2C(C#N)=C(N)N(c3cccnc3)C3=C2C(=O)CCC3)ccc1O (stereo not drawn) ?
ABHD5-PLIN5 inh: -12.3; A3A deaminase: -0.7; A3G deaminase: 2.4; HCV NS3 hel inh: -4.2; PRMT1 FP inh: 6.9; HCV core dimer: -4.8

How did Oc1c(Cl)cc(CN2CCCCC2)c2cccnc12 do in these assays?
ABHD5-PLIN5 inh: 3.2; A3A deaminase: -4.8; A3G deaminase: 3.4; HCV NS3 hel inh: 36.6*; HCV core dimer: -8.8; NS3 hel confirm: -8.0; FID counter trip: 6.7

Results for CSCc1cc(C(=O)NC2CC2)c(N)s1 ?
ABHD5-PLIN5 inh: -12.5; PRMT1 FP inh: 22.5*

How did CCC(=Nc1ccc(N)cc1)C1=C(O)C(C(=O)OC)C(C)(C)CC1=O (stereo not drawn) do in these assays?
ABHD5-PLIN5 inh: -36.2; A3A deaminase: -6.5; A3G deaminase: -5.7; HCV NS3 hel inh: 47.0*; PRMT1 FP inh: 11.0; HCV core dimer: -18.1; NS3 hel confirm: -15.5; FID counter trip: -12.3

How did CCOC(=O)/C=c1\s/c(=C(\C#N)C(=O)OCC)n(-c2ccccc2)c1=O do in these assays?
ABHD5-PLIN5 inh: 0.1; A3A deaminase: 1.1; A3G deaminase: -1.5; HCV NS3 hel inh: 57.3*; PRMT1 FP inh: -0.1; HCV core dimer: 10.5; NS3 hel confirm: -8.6; FID counter trip: -9.8

What do the screens show for `C=CC[C@]12C[C@@]3(O[C@H](c4ccc(C(F)(F)F)cc4)N=C3C[C@H](c3ccc(OC)cc3)[C@H]1C)N(Cc1ccncc1)C2=O`?
PRMT1 FP inh: -7.2

Results for Cc1cc2oc(=O)cc(-c3cc4ccccc4o3)c2cc1O ?
ABHD5-PLIN5 inh: -7.7; A3A deaminase: -4.9; A3G deaminase: -1.4; HCV NS3 hel inh: 39.4*; PRMT1 FP inh: 3.2; HCV core dimer: 23.0; NS3 hel confirm: -3.8; FID counter trip: 5.7

Results for O=c1cc(CSc2ccc(Cl)cc2)[nH]c2[nH]n(-c3ccccc3)c(=O)c12 ?
ABHD5-PLIN5 inh: 1.3; A3A deaminase: 10.4; A3G deaminase: 1.7; HCV NS3 hel inh: 40.3*; PRMT1 FP inh: 24.2*; HCV core dimer: -7.0; NS3 hel confirm: 52.9*; FID counter trip: -5.4; DNA FID DR: >79.4

Screening results (PubChem BioAssay)
